# A selection: hits, their analogues and other compounds. The true share with any hit is near 6.4%.
# CHOP inhibitor – inhibitors of CHOP induction in ER stress response; CHO-K1 CHOP-promoter luciferase, tunicamycin-induced, 15-18 h; inhibition, % at 10 µM; actives 3.8% (n = 220,000);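 active = compounds that reduced the stress-induced luciferase reporter signal by more than about 70% of percent inhibition, limit read from the data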;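 note: 0% = tunicamycin plus vehicle and 100% = wells without tunicamycin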
# GRIN3A LBD mod – NR3A (human) ligand-binding domain modulation | Tm shift relative to glycine control, % at 25 µM | actives 2.5% (n = 340,000) | NR3A LBD differential scanning fluorimetry, Tm shift; 0% = protein alone, 100% = glycine-bound protein;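 active = melting temperature shift of at least 10% of the positive control shift, at one fixed dose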
# EBV gp42 block – inhibitors of Epstein-Barr virus glycoprotein 42; AID 1085; Fluorescence polarization binding assay, mP read-out; inhibition, % (tested at 21.74 µM); actives 0.42% (n = 220,000); Q1HVG2; in the data active = inhibition above about 50%
# Target sequence (Q1HVG2 whole entry, looked up): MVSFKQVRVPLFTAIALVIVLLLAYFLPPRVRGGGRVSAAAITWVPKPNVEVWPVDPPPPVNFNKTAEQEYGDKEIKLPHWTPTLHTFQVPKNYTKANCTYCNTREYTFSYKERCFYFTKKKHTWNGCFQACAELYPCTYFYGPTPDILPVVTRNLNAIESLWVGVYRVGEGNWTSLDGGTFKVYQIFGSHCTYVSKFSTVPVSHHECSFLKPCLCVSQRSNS
# MPTP block – blocks calcium-induced mitochondrial swelling; isolated mouse mitochondria, Ca2+ swelling absorbance, 30 min; inhibition, % at 10 µM; actives 1.4% (n = 360,000);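 active = inhibition of 50% or more, scaled per plate between neutral and stimulator controls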;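 note: 0% = DMSO wells given calcium and 100% = 1 mM EGTA wells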
# WT yeast gro inh – growth inhibition of WT yeast, mitochondrial fusion screen. mitochondrial fusion phenotypic screen, WT strain. inhibition, % at 10 µM. actives 2.1% (n = 190,000); in the data active = inhibition above about 58%; tested in S. cerevisiae
# Tb MetRS inh – blocks T. brucei methionyl-tRNA synthetase activity | inhibition, % at 11.9 µM | actives 0.4% (n = 360,000) | AID 624268 | purified T. brucei MetRS, ATP depletion, Kinase-Glo luminescence;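 active = inhibition above a per-plate cutoff of the control wells' mean inhibition plus 3 SD, cut at about 5.5% in these data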;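 note: 0% = DMSO wells median and 100% = median of wells with control inhibitor compound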
#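 Assay system: T. brucei methionyl-tRNA synthetase, purified | Medium: HEPES buffer with MgCl2, KCl, DTT, spermine, BSA, pyrophosphatase | Compound: 11.9 µM single point | Incubation: 15 min enzyme-compound preincubation, 2 h reaction, 10 min detection, 25 °C | Measured by: Kinase-Glo luciferase luminescence reporting remaining unconsumed ATP | Measure: % inhibition normalized to control-well medians | Replication: Singlicate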
# * marks the source's active call; other numbers are inactive results; x = not tested or not shown.
SMILES,CHOP inhibitor,GRIN3A LBD mod,EBV gp42 block,MPTP block,WT yeast gro inh,Tb MetRS inh
Clc1ccccc1Nc1nc(-c2cccnc2)cs1,6,-15,-12,1,11,0
COc1ccc(OCC(O)CNC(C)c2ccccc2)cc1 (configuration not stated),x,1,x,0,x,-1
O=C(Nc1ccc2oc(=O)ccc2c1)c1ccc2ccccc2c1,x,34*,x,0,x,0
COc1ccc(C(=O)CN2C(=O)c3ccccc3S2(=O)=O)cc1,53,-1,-5,2,x,1
N/C(CCS(=O)(=O)c1ccc(Cl)cc1)=N\OC(=O)c1ccccc1Cl,-2,0,-2,2,x,0
Nc1c(C(=O)N/N=C/c2ccccc2Cl)oc2nc(-c3ccccc3)cc(-c3ccco3)c12,34,3,-6,1,x,0
CCc1ccc(OCc2nnc(NC(=O)c3cccs3)s2)cc1,72*,2,3,2,7,-1
COc1ccccc1OCC(O)CO (configuration not stated),-2,-2,-24,0,-6,0
Cc1cc2cc(CNC(=O)c3cc4ccccc4o3)ccc2n1C,89*,x,5,x,5,x
O=C(N/N=C/c1ccccc1)c1c(O)c2ccccc2[nH]c1=O,78*,2,-13,3,1,0
CN1CC=C2C(C#N)=C(N)C(C#N)(C#N)[C@H](c3cccc(Cl)c3)C2C1 (some centres not stated),20,-2,58*,-1,7,-1
COc1ccc(O)c(C(=O)CC(=O)c2ccccc2C)c1,104*,-16,4,-2,37,0
CC1CN(c2ccc(C(F)(F)F)cc2[N+](=O)[O-])CCN1S(C)(=O)=O (configuration not stated),24,14*,-6,0,7,1
Cc1ccc(N2CC(C(=O)NCc3ccc(C)n3C)CC2=O)cc1 (configuration not stated),5,1,-4,0,27,0
COc1c(C(CC(C)C)OC(C)=O)ccc2c1C(=O)OCc1cc(C)cc(O)c1O2 (configuration not stated),72*,1,-15,2,x,-2
CC(=O)c1cccc(NC(=O)CSc2nnc(C(C)N(C)C)n2-c2ccc(F)cc2)c1 (configuration not stated),x,1,x,1,x,1
CNC(=S)N(Cc1ccc2c(c1)OCO2)C1CC(=O)N(c2ccccc2)C1=O (configuration not stated),12,8,0,3,15,0
COc1ccccc1NC(=S)NC(NC(C)=O)C(Cl)(Cl)Cl (configuration not stated),5,5,-10,0,x,0
Cc1ccc(CCC2C3=C(CCCC3=O)OC3=C2C(=O)CCC3)cc1,21,-6,-1,-2,6,0
Fc1ccc(Cn2ccc(-c3cnc(-c4ccccc4)s3)n2)cc1,80*,-4,-4,-2,21,0
CCOc1ccc(OCc2ccc(C(=O)NN=Cc3ccc[nH]3)cc2)cc1,x,19*,x,0,x,-1
O=C(CN1C(=O)NC(Cc2ccccc2)C1=O)Nc1ccc(F)c(Cl)c1 (configuration not stated),x,29*,x,2,x,0
CCC(C)(C)NC(=O)C1CCC(CNS(=O)(=O)c2cccc3nsnc23)CC1 (configuration not stated),x,2,x,-2,x,0
CN1C(=O)C2(OCC(C)([N+](=O)[O-])CO2)c2ccccc21 (configuration not stated),x,0,x,-1,x,-1
CS(=O)(=O)NCCNc1cc(Cl)ccc1[N+](=O)[O-],-7,0,-13,0,-2,0
SMILES,CHOP inhibitor,GRIN3A LBD mod,EBV gp42 block,MPTP block,WT yeast gro inh,Tb MetRS inh
COc1ccc(NC(=O)NCCCN2CCc3ccccc3C2)cc1,32,0,-11,0,12,-1
COc1ccc(Cl)cc1NC(=O)CN1CCC(n2nnc3cc(C)ccc32)CC1,73*,-2,-6,4,0,0
Cc1ccc(C)c(S(=O)(=O)N2CCN(Cc3ccc(O)c4ncccc34)CC2)c1,76*,-2,-8,-1,-25,0
CS(=O)(=O)N1CCc2cc(C(=O)N3CCOCC3)ccc21,1,8,-2,-2,82*,0
COc1cc(C2Nc3cc(C)c(C)cc3NC3=C2C(=O)CC(C)(C)C3)ccc1OC(C)=O (configuration not stated),x,1,x,0,x,0
COc1ccc(C(=O)NC2CC2)cc1OC1CCN(Cc2cc(C)c(C)cc2C)CC1,x,103*,x,0,x,-1
CCOC(=O)C1(CC2CCCCO2)CCN(Cc2cc(F)ccc2-n2cccn2)CC1 (configuration not stated),76*,5,-13,1,7,0
COc1ccc(-n2c(CNc3ccc(C)cc3)nnc2SCC(=O)Nc2nc(-c3ccccc3)cs2)cc1,-5,-2,-21,0,30,0
COCCNC(=O)Cn1cnc2ccc(S(=O)(=O)N3CCC(C)CC3)cc2c1=O,28,-1,-11,4,32,0
CCN(CC)S(=O)(=O)c1ccc(C)c(NC(=O)COC(=O)C=C(C)C)c1,-1,0,-18,-1,x,0
CN(C)c1ccc(C(=O)N/N=C/c2cc(Br)cc(Br)c2O)cc1,91*,7,-16,42,x,0
Oc1ccc(Nc2ncnc3c2oc2ccccc23)cc1,x,16*,x,0,x,0
O=C1Nc2ccccc2SC1c1ccccc1Cl (configuration not stated),x,-4,x,-1,x,0
O=C(O)C(c1ccccc1)N1C(=O)/C(=C\c2ccc(O)c(O)c2)SC1=S (configuration not stated),x,-5,x,12,x,1
O=C(N/N=C/c1ccc(F)cc1)c1cccc(NC(=O)c2ccc(F)cc2)c1,x,33*,x,2,x,-1
COc1ccc2c(c1)cc(C)c1nnc(SCC(=O)N(C)c3nc(-c4ccccc4)cs3)n12,94*,0,-2,0,10,-1
COc1ccc(OCC(O)CNc2ccc(Br)cc2)cc1 (configuration not stated),86*,2,25,3,28,-1
COc1ccc(-c2csc3nc(C(C)C)oc(=O)c23)cc1OC,11,-1,5,-2,-6,2
COc1ccccc1/C=C1\CCCC2=C1Nc1nnnn1C2c1ccccc1OC (configuration not stated),84*,-2,-3,8,1,0
CCOC(=O)c1[nH]c(C)c(C(=O)OCC(=O)Nc2sc3c(c2C#N)CCCCC3)c1C,84*,0,-8,-1,2,0
c1ccc(-c2cc(N3CCOCC3)nc(-c3ccccc3)n2)cc1,89*,-3,3,0,-7,-1
CC(C)N(C(=O)C[n+]1ccc(/C=N/O)cc1)C(C)C,-3,1,77*,0,8,0
O=[N+]([O-])c1cc2ccccc2c(O)c1O,x,x,x,0,x,0

# Screening data (PubChem)
